# Experimental data gathered from unrelated publications.
# Compare with care: the assays were run in different laboratories.
# Target: Ribosomal protein S6 kinase beta-1 (RPS6KB1, Homo sapiens, UniProt P23443)
SMILES,observed,technique,concentration,remaining binding
CN(C)c1nccc(-c2cnn3ncccc23)n1,binding,,1 µM,100%
NS(=O)(=O)c1cc(NC(=O)Cc2ccccc2)ccc1Oc1cccc(Cl)c1,cell-free assay,competition with immobilised ligand,1 µM,69%
O=C(c1ccc(Nc2ncc(Cl)c(-c3cc4ccccc4s3)n2)cc1)N1CCC(N2CCCC2)CC1,binding,competition with immobilised ligand,1 µM,37%
CCC(=N\O)/C(C)=C/c1ccc(F)cc1,cell-free assay,competition with immobilised ligand,1 µM,66%
CN(c1nccc(-c2cnn3ncccc23)n1)C1CC1,binding,,1 µM,100%
O=C(Nc1c[nH]nc1C(=O)NC1CCNCC1)c1cc(F)cc(F)c1,binding,competition with immobilised ligand,1 µM,99%
CNC(=O)c1ccc(Nc2ncc(C(F)(F)F)c(NCc3nccnc3N(C)S(C)(=O)=O)n2)cc1,cell-free assay,competition with immobilised ligand,0.1 µM,96%
C[C@H]1CCN(c2nccc(-c3cnn4ncccc34)n2)C1,binding,,1 µM,81%
COc1ncc2cc3ccccc3nc2c1C#N,cell-free assay,competition with immobilised ligand,5 µM,100%
C[C@@H](c1ccc(-n2cnc3c(N)ncnc32)cc1)N1CCc2nn(C)c(Cc3ccccc3)c2C1=O,binding,competition with immobilised ligand,0.1 µM,67%
F[C@@H]1CCN(c2nccc(-c3cnn4ncccc34)n2)C1,binding,,1 µM,100%
O=C(c1ccc(Nc2nccc(-c3cc4ccccc4s3)n2)cc1)N1CCC(N2CCCC2)CC1,binding,competition with immobilised ligand,1 µM,79%
CN(C)C(=O)Cn1cc(-c2nc([C@@](C)(c3ccc(-c4cnc(N)nc4)cc3)C3CC3)no2)cn1,cell-free assay,competition with immobilised ligand,1 µM,83%
Cc1cnn2ncc(-c3ccnc(N(C)C)n3)c2c1,binding,,1 µM,82%
C[C@@H](c1cccc(C#N)c1)n1cc(Cl)cc(C(N)=O)c1=N,cell-free assay,competition with immobilised ligand,1 µM,100%
O=C(c1ccc(Nc2ncc(Cl)c(-c3ccc(Cl)s3)n2)cc1)N1CCC(N2CCCC2)CC1,binding,competition with immobilised ligand,1 µM,21%
c1cncc(-c2cccc(Nc3nccc(NC4CCCCC4)n3)c2)c1,binding,competition with immobilised ligand,10 µM,64%
N[C@H]1CCN(c2nccc(-c3cnn4ncccc34)n2)C1,binding,,1 µM,100%
O=C(O)c1cc(-c2ccc(C3CCNCC3)cc2)c2ccc(-c3ccc(C(F)(F)F)cc3)cc2c1,cell-free assay,competition with immobilised ligand,1 µM,100%
COc1cnc(Nc2cccc(S(N)(=O)=O)c2)nc1N1CCN(c2ccccc2)CC1,binding,competition with immobilised ligand,1 µM,94%
